# According to ChEMBL document CHEMBL3272355, “Structure--activity relationships in cephalosporins prepared from penicillins. 1. 7beta-Acylamino derivatives of 3-benzyl- and 3-(3-pyridylmethyl)ceph-3-em-4-carboxylic acids” (1977):
# Assays:
# Staphylococcus aureus [1] = experiment: Antibacterial activity against Staphylococcus aureus Oxford assessed as growth inhibition after 18 hrs by serial dilution method; type: functional
# Procedure, shortened: (§1)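 Agar dilution MIC: serial dilutions in nutrient agar, each spot-inoculated with 0.001 mL of undiluted overnight broth culture. MIC read after 18 h incubation at 37 °C.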
# Staphylococcus aureus [2] = experiment: Antibacterial activity against beta-lactamase producing benzylpenicillin-resistant Staphylococcus aureus Russell assessed as growth inhibition after 18 hrs by serial dilution method; type: functional
# Escherichia coli = experiment: Antibacterial activity against Escherichia coli assessed as growth inhibition after 18 hrs by serial dilution method; type: functional; procedure, shortened: as §1
# Salmonella typhi = experiment: Antibacterial activity against Salmonella typhi assessed as growth inhibition after 18 hrs by serial dilution method; type: functional, Salmonella enterica subsp. enterica serovar Typhi; details: Salmonella enterica
# Shigella sonnei = experiment: Antibacterial activity against Shigella sonnei assessed as growth inhibition after 18 hrs by serial dilution method; type: functional; procedure, shortened: as §1
# Klebsiella aerogenes = experiment: Antibacterial activity against Klebsiella aerogenes assessed as growth inhibition after 18 hrs by serial dilution method; type: functional; procedure, shortened: as §1
# Proteus mirabilis = experiment: Antibacterial activity against Proteus mirabilis assessed as growth inhibition after 18 hrs by serial dilution method; type: functional; procedure, shortened: as §1
Structure (SMILES),MIC (Staphylococcus aureus [1]),MIC (Staphylococcus aureus [2]),MIC (Escherichia coli),MIC (Salmonella typhi),MIC (Shigella sonnei),MIC (Klebsiella aerogenes),MIC (Proteus mirabilis)
N[C@@H](C(=O)N[C@@H]1C(=O)N2C(C(=O)O)=C(Cc3cccnc3)CS[C@H]12)c1ccccc1,0.25 µg/mL,2.5 µg/mL,2.5 µg/mL,1.25 µg/mL,2.5 µg/mL,2.5 µg/mL,5 µg/mL
O=C(O)C1=C(Cc2cccnc2)CS[C@@H]2[C@H](NC(=O)[C@H](O)c3ccccc3)C(=O)N12,0.25 µg/mL,12.5 µg/mL,2.5 µg/mL,2.5 µg/mL,2.5 µg/mL,2.5 µg/mL,5 µg/mL
CCSCC(=O)N[C@@H]1C(=O)N2C(C(=O)O)=C(Cc3ccccc3)CS[C@H]12,0.12 µg/mL,1.25 µg/mL,> 125 µg/mL,125 µg/mL,> 125 µg/mL,> 125 µg/mL,> 125 µg/mL
O=C(CSc1ccncc1)N[C@@H]1C(=O)N2C(C(=O)O)=C(Cc3cccnc3)CS[C@H]12,< 0.02 µg/mL,1 µg/mL,25 µg/mL,10 µg/mL,25 µg/mL,5 µg/mL,100 µg/mL
CC(=O)N[C@@H]1C(=O)N2C(C(=O)O)=C(Cc3ccccc3)CS[C@H]12,0.5 µg/mL,2.5 µg/mL,> 500 µg/mL,500 µg/mL,> 500 µg/mL,> 500 µg/mL,> 500 µg/mL
N[C@@H](C(=O)N[C@@H]1C(=O)N2C(C(=O)O)=C(Cc3ccccc3)CS[C@H]12)c1ccc(O)cc1,0.12 µg/mL,1.25 µg/mL,12.5 µg/mL,5 µg/mL,12.5 µg/mL,5 µg/mL,25 µg/mL
O=C(COc1ccccc1)N[C@@H]1C(=O)N2C(C(=O)O)=C(Cc3ccccc3)CS[C@H]12,0.02 µg/mL,0.12 µg/mL,> 500 µg/mL,> 500 µg/mL,> 500 µg/mL,> 500 µg/mL,500 µg/mL
O=C(O)CSCC(=O)N[C@@H]1C(=O)N2C(C(=O)O)=C(Cc3ccccc3)CS[C@H]12,5 µg/mL,25 µg/mL,> 500 µg/mL,250 µg/mL,250 µg/mL,> 500 µg/mL,125 µg/mL
N[C@@H](C(=O)N[C@@H]1C(=O)N2C(C(=O)O)=C(Cc3cccnc3)CS[C@H]12)C1CC1,5 µg/mL,12.5 µg/mL,500 µg/mL,250 µg/mL,250 µg/mL,250 µg/mL,500 µg/mL
O=C(O)C1=C(Cc2ccccc2)CS[C@@H]2[C@H](NC(=O)C(C(=O)Oc3ccccc3)c3ccccc3)C(=O)N12 (some centres undefined),2.5 µg/mL,25 µg/mL,> 100 µg/mL,> 100 µg/mL,> 100 µg/mL,> 100 µg/mL,50 µg/mL
C[C@@H](N)C(=O)N[C@@H]1C(=O)N2C(C(=O)O)=C(Cc3ccccc3)CS[C@H]12,5 µg/mL,10 µg/mL,> 100 µg/mL,> 100 µg/mL,> 100 µg/mL,> 100 µg/mL,> 100 µg/mL
O=C(Cc1cccs1)N[C@@H]1C(=O)N2C(C(=O)O)=C(Cc3ccccc3)CS[C@H]12,0.05 µg/mL,10 µg/mL,200 µg/mL,200 µg/mL,200 µg/mL,> 200 µg/mL,> 200 µg/mL
N#CCC(=O)N[C@@H]1C(=O)N2C(C(=O)O)=C(Cc3ccccc3)CS[C@H]12,0.12 µg/mL,0.5 µg/mL,500 µg/mL,250 µg/mL,500 µg/mL,> 500 µg/mL,> 500 µg/mL
O=C(COc1ccccc1)N[C@@H]1C(=O)N2C(C(=O)O)=C(Cc3cccnc3)CS[C@H]12,0.02 µg/mL,0.12 µg/mL,500 µg/mL,500 µg/mL,500 µg/mL,500 µg/mL,125 µg/mL
NC(C(=O)N[C@@H]1C(=O)N2C(C(=O)O)=C(Cc3cccnc3)CS[C@H]12)c1cccs1 (some centres undefined),0.5 µg/mL,5 µg/mL,12.5 µg/mL,2.5 µg/mL,5 µg/mL,5 µg/mL,12.5 µg/mL
O=C(Cc1cccs1)N[C@@H]1C(=O)N2C(C(=O)[O-])=C(C[n+]3ccccc3)CS[C@H]12 [CEPHALORIDINE],0.02 µg/mL,1.25 µg/mL,5 µg/mL,1.25 µg/mL,1.25 µg/mL,2.5 µg/mL,5 µg/mL
O=C(Cc1ccncc1)N[C@@H]1C(=O)N2C(C(=O)O)=C(Cc3cccnc3)CS[C@H]12,0.12 µg/mL,25 µg/mL,25 µg/mL,10 µg/mL,25 µg/mL,10 µg/mL,10 µg/mL
O=C(Cn1ncnn1)N[C@@H]1C(=O)N2C(C(=O)O)=C(Cc3ccccc3)CS[C@H]12,0.12 µg/mL,1.25 µg/mL,> 500 µg/mL,> 500 µg/mL,125 µg/mL,500 µg/mL,125 µg/mL
N[C@@H](C(=O)N[C@@H]1C(=O)N2C(C(=O)O)=C(Cc3ccccc3)CS[C@H]12)c1ccccc1,0.1 µg/mL,2.5 µg/mL,25 µg/mL,25 µg/mL,25 µg/mL,25 µg/mL,50 µg/mL
O=C(Cc1cccs1)N[C@@H]1C(=O)N2C(C(=O)O)=C(Cc3cccnc3)CS[C@H]12,0.05 µg/mL,10 µg/mL,25 µg/mL,5 µg/mL,25 µg/mL,25 µg/mL,25 µg/mL
CC1=C(C(=O)O)N2C(=O)[C@@H](NC(=O)[C@H](N)c3ccccc3)[C@H]2SC1 [CEPHALEXIN ANHYDROUS],1.25 µg/mL,5 µg/mL,12.5 µg/mL,5 µg/mL,5 µg/mL,5 µg/mL,12.5 µg/mL
CC(=O)OCC1=C(C(=O)O)N2C(=O)[C@@H](NC(=O)Cc3cccs3)[C@H]2SC1 [CEPHALOTHIN],0.12 µg/mL,0.5 µg/mL,5 µg/mL,12.5 µg/mL,5 µg/mL,5 µg/mL,5 µg/mL
O=C(CSc1ccncc1)N[C@@H]1C(=O)N2C(C(=O)O)=C(Cc3ccccc3)CS[C@H]12,0.05 µg/mL,2.5 µg/mL,250 µg/mL,250 µg/mL,250 µg/mL,> 500 µg/mL,250 µg/mL
N[C@@H](C(=O)N[C@@H]1C(=O)N2C(C(=O)O)=C(Cc3ccccc3)CS[C@H]12)C1CC1,5 µg/mL,12.5 µg/mL,> 250 µg/mL,> 250 µg/mL,> 250 µg/mL,> 250 µg/mL,> 250 µg/mL
NC(CC(=O)N[C@@H]1C(=O)N2C(C(=O)O)=C(Cc3cccnc3)CS[C@H]12)C1CC=CCC1 (mixture of isomers),0.5 µg/mL,1.25 µg/mL,125 µg/mL,125 µg/mL,125 µg/mL,125 µg/mL,250 µg/mL
O=C(O)C1=C(Cc2cccnc2)CS[C@@H]2[C@H](NC(=O)C(C(=O)Oc3ccccc3)c3cccs3)C(=O)N12 (some centres undefined),12.5 µg/mL,,12.5 µg/mL,50 µg/mL,12.5 µg/mL,12.5 µg/mL,12.5 µg/mL
O=C(O)C1=C(Cc2ccccc2)CS[C@@H]2[C@H](NC(=O)C(F)(F)F)C(=O)N12,2.5 µg/mL,12.5 µg/mL,> 500 µg/mL,> 500 µg/mL,> 500 µg/mL,> 500 µg/mL,500 µg/mL
CCSCC(=O)N[C@@H]1C(=O)N2C(C(=O)O)=C(Cc3cccnc3)CS[C@H]12,0.05 µg/mL,1.25 µg/mL,50 µg/mL,50 µg/mL,50 µg/mL,50 µg/mL,25 µg/mL
O=C(Cc1ccncc1)N[C@@H]1C(=O)N2C(C(=O)O)=C(Cc3ccccc3)CS[C@H]12,0.05 µg/mL,5 µg/mL,50 µg/mL,50 µg/mL,50 µg/mL,100 µg/mL,100 µg/mL
O=C(O)C1=C(Cc2ccccc2)CS[C@@H]2[C@H](NC(=O)[C@H](O)c3ccccc3)C(=O)N12,0.12 µg/mL,12.5 µg/mL,125 µg/mL,50 µg/mL,50 µg/mL,50 µg/mL,> 500 µg/mL
